Measured values as given in publication PMC5557401 (Drug Design, Development and Therapy, 2017).

How the values were obtained:
[1] = test system: A-549 cells; assay: Cell cycle effects and total cell number; format: cell-based, human; conditions: A-549, 24 and 48 h of incubation
Procedure, shortened: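 A-549 lung adenocarcinoma cells were exposed to a concentration range from under 100 nM to 50 μM for 24 and 48 h. Cells were immunofluorescently imaged for phosphorylated Rb and total DNA content per cell to assign cell-cycle phase and total cell number. IC50 was derived for the reduction in total cell number.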

[2] = In vitro metabolism with rat liver microsomes, LC-MS; format: in vitro ADME; conditions: incubation with rat liver microsomes, phase I

Metabolic reaction (in vitro RLMs metabolites) [2]	SMILES	Cell cycle effects [1]
–	CCN(CC)CCNC(=O)c1c(C)[nH]c(/C=C2\C(=O)Nc3ccc(F)cc32)c1C [Sunitinib, reference compound]	reduction in the percentage of cells in G1, with corresponding increases in S or G2/M phases
demethylation	COc1ccc(-c2nc(NN=C3C(=O)Nc4ccc(Br)cc43)c3ccccc3n2)cc1OC [Compound 7d, 5-Bromo-3-(2-(2-(3,4-dimethoxyphenyl)quinazolin-4-yl) hydrazono)indolin-2-one]	no effects on the tested parameters
